Screening results deposited in PubChem by several laboratories.
CHT inh – inhibits the human high affinity choline transporter. CHT-expressing cells, membrane potential dye, choline response; stronger effect = lower value. B-score at 10 µM. 310,000 compounds, 0.86% hits. AID 488975;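 active = B-score over 3 SD under the library average, and starting fluorescence ratio not unusually high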;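 also: choline stimulus applied at its EC90 after an EC20 pre-addition; B-score computed on integrated fluorescence ratio after choline addition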
Target sequence (Q9GZV3 whole entry, looked up): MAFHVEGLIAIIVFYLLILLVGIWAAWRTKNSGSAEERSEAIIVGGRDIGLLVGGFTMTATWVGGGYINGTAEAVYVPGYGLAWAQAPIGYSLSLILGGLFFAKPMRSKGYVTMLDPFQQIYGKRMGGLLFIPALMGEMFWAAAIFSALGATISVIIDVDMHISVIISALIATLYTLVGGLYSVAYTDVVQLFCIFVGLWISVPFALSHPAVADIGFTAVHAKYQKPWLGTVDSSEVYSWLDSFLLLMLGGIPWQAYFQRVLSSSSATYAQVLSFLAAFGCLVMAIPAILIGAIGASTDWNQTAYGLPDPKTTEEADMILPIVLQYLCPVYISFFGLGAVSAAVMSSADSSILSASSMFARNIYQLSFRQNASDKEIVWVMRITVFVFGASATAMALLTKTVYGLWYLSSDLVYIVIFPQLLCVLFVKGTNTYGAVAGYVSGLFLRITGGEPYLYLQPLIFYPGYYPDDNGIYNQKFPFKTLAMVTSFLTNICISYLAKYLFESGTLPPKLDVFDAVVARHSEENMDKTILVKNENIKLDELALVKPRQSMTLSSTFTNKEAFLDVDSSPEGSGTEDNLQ
KCC2 mod – modulators of human KCC2 chloride dependent transport. KCC2 cells, thallium flux FluoZin-2 fluorescence. B-score of Tl+ flux slope (higher = more flux/activation; lower = inhibition) at 10 µM. 190,000 compounds, 2.2% hits;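 active = thallium flux slope and its plate-corrected score both differing from the plate sample mean at a set confidence after two filtering rounds, in either direction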;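 also: slope of fluorescence scaled to starting intensity during 10 to 20 s after thallium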
CHT allo act – human CHT allosteric activation. Q9GZV3. CHT-expressing cells, membrane potential dye, choline EC20; stronger effect = higher value; LV-AA mutant CHT in HEK293 cells. B-score at 10 µM. 310,000 compounds, 0.49% hits;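 active = initial fluorescence not abnormally high and integrated response B-score, plate-corrected, over 3 SD above library mean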
Rad51 HR inh – blocks human Rad51 in homologous recombination | hRad51 DNA strand exchange, fluorescence dequenching | AID 1385 | 200,000 compounds, 0.085% hits | inhibition, % at 10 µM | Q06609;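 active = inhibition above 40% at the single screening dose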;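 also: 0% = DMSO control wells and 100% = blanks with heterologous ssDNA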
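Assay system: Human Rad51 nucleoprotein filaments preassembled on unlabelled ssDNA | Reagent: Donor/quencher-labelled 47-bp dsDNA substrate | Doses: One concentration, 10 µM final | Times: 37 °C 15-min filament assembly, 30-min compound preincubation, 15-min exchange | Technique: Fluorescein emission 520 nm, excitation 485 nm | Benchmarks: Plate control and blank wells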
KCC2 secondary – confirmation of human KCC2 transport modulators. HEK293-KCC2, thallium flux, FluoZin2 fluorescence; stronger effect = higher value. shares compounds with KCC2 mod. normalised thallium flux (F/F0 slope) at 10 µM. 3,700 compounds, 15% hits;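 active = thallium flux slope above the same plate's solvent-only control mean plus 3 SD; inconclusive = the two replicate wells disagree; inactive = no significant difference from solvent-only control wells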
KCC2 bumet counter – bumetanide-insensitive thallium flux in KCC2 cells with ouabain, counter-screen. 3,700 compounds, 49% hits. shares compounds with KCC2 mod. HEK293-KCC2 + bumetanide/ouabain, thallium flux FluoZin2; stronger effect = higher value. AID 1714. normalized thallium flux at 10 µM;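 active = thallium entry rate above the same plate's blocked-transporter control wells by more than 3 SD; inconclusive = the two repeat wells disagree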;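 also: raw slope of fluorescence over initial fluorescence between 10 and 20 s after thallium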
KCC2 sec2 – KCC2 (human) modulation, second secondary assay; shares compounds with KCC2 mod; HEK293-KCC2, thallium flux FluoZin2 fluorescence; actives lie on both sides; F/F0 rise rate, 10–20 s post-thallium; normalized thallium flux at 10 µM; 3,700 compounds, 23% hits; AID 1715;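 active = thallium flux slope more than 3 SD above or below the plate's solvent-only control mean, mostly below; inconclusive = the two repeat wells disagreed; inactive = no significant shift from solvent-only controls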;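 also: raw slope with 0.1% DMSO as baseline and bumetanide as block control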
HEK293 Tl flux – acts in parental HEK cells, KCC2 counter-screen. thallium flux rate (normalised fluorescence) at 10 µM. AID 1716. shares compounds with KCC2 mod. 3,700 compounds, 46% hits. HEK293 parental cells, thallium flux FluoZin2, ouabain; baseline-ratio fluorescence slope, 10–20 s after thallium;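 active = thallium flux rate significantly above the same plate's solvent-only control wells, beyond their mean plus 3 SD; inconclusive = the two replicate wells gave conflicting results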
KCC2 retest ouab – confirmation of human KCC2 modulators with ouabain | shares compounds with KCC2 mod | HEK293-KCC2, thallium flux FluoZin2 fluorescence; bidirectional: low = inhibitor, high = activator | raw Tl+ flux slope (below DMSO = inhibition, above = activation) at 10 µM | 3,700 compounds, 48% hits | AID 1717;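 active = thallium flux slope beyond 3 SD from same-plate DMSO control mean in most replicates, usually higher, sometimes lower; inconclusive = repeat tests gave conflicting results; inactive = no significant difference from controls in most replicates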;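 also: slope of initial-normalized fluorescence between seconds 10 and 20 after thallium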
HEK counter2 – parental HEK flux effect, counter-screen 2. AID 1718. 3,700 compounds, 33% hits. thallium flux slope at 10 µM. HEK293 parental, thallium flux FluoZin-2 fluorescence slope. shares compounds with KCC2 mod;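 active = thallium flux slope above the same plate's solvent-control mean plus 3 SD in both duplicate wells; inconclusive = duplicate wells that disagreed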;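 also: run without ouabain in cells lacking the KCC2 cotransporter; slope of fluorescence scaled to its starting value between 10 and 20 s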
An asterisk follows results filed as active; i = inactive; u = inconclusive; x = no result given. Sampled rows, rich in hits. Any-hit rate of the full collection: about 2.6%.

SMILES | CHT inh | KCC2 mod | CHT allo act | Rad51 HR inh | KCC2 secondary | KCC2 bumet counter | KCC2 sec2 | HEK293 Tl flux | KCC2 retest ouab | HEK counter2
O=c1cc(-c2cccc([N+](=O)[O-])c2)[nH][nH]1 | i | 0.26 | i | 0 | x | x | x | x | x | x
O=C(NCCOc1ccccc1F)c1ccccc1SCc1ccc(F)cc1 | i | -6.2* | i | 4 | 0.0094 | 0.007 | 0.022* | 0.0058 | 0.012* | 0.009
c1coc(-c2nnc3sc(Cc4cccs4)nn23)c1 | i | x | i | 0 | 0.0061 | 0.0048 | 0.028 | 0.0078 | u | 0.01
CCN=c1scc(-c2ccc(F)cc2)n1/N=C/c1ccccn1 | i | -5.7* | i | 2 | 0.0052 | 0.0044 | 0.023* | u | 0.014* | 0.011
O=c1c2cc3c(cc2[nH]c(=S)n1C1CCN(Cc2ccccc2)CC1)OCO3 | i | 18* | i | 4 | 0.011* | 0.061* | 0.033 | 0.017* | 0.044* | 0.011*
COc1ccccc1N1C(=O)c2cccc3c(C(=O)O)ccc(c23)C1=O | i | 0.058 | i | 5 | x | x | x | x | x | x
Cc1ccc(NC(=O)CN(c2ccccc2)S(=O)(=O)N(C)C)cc1 | i | -0.022 | i | 7 | x | x | x | x | x | x
CCCCNC(=O)[C@H](CSCc1ccccc1)N1Cc2ccccc2C1=O | i | -2.6* | i | 3 | u | 0.0055 | 0.032 | 0.0078 | 0.017* | 0.01
COc1ccc(C)cc1S(=O)(=O)Nc1cc(Cl)ccc1Cl | i | 9* | i | 18 | 0.017 | 0.013* | 0.031 | 0.012* | 0.02 | 0.013*
CCC1CCCCN1C(=O)CSc1nnc(CNC(=O)c2cc(OC)c(OC)c(OC)c2)o1 (stereo not drawn) | i | 6.7* | i | -7 | 0.0076 | 0.0046 | 0.032 | 0.0079 | 0.02 | 0.011
Cc1nn2c(nc(N3CCCCC3)c3ccccc32)c1C=O | i | -1.5 | i | 9 | x | x | x | x | x | x
COC(=O)Nc1ccc(S(=O)(=O)NCCO)cc1 | i | -0.0087 | i | 2 | x | x | x | x | x | x
COc1ccc(-c2nnc3n(CCc4ccccc4)c(=O)c4ccccc4n23)cc1OC | i | 4.4* | i | -7 | 0.0088 | 0.017* | 0.028 | 0.0097* | u | u
Cc1ccc(C)c(S(=O)(=O)Nc2ccc(C(=O)NCC(c3ccco3)N3CCCCC3)cc2)c1 (stereo not drawn) | i | x | i | x | x | x | x | x | x | x
COc1ccc(Cl)cc1C(=O)NNC(=S)NC(=O)c1ccc(F)c(F)c1 | i | x | i | x | x | x | x | x | x | x
CC(C)(CC(=O)O)CC(=O)Nc1ccc(Oc2ccc(C(C)(C)C)cc2)nc1 | i | 4.8* | i | 8 | 0.0056 | 0.0044 | 0.03 | 0.0072 | 0.019 | 0.0098
COc1ccc(NC(=O)COc2ccccc2Cc2ccccc2)cc1S(N)(=O)=O | i | x | i | x | x | x | x | x | x | x
Cc1ccc(CNC(=O)c2ccc(N3CCCC3=O)cc2)cc1 | i | -4.3* | i | x | 0.016 | 0.0046 | 0.029 | 0.0074 | 0.017 | 0.011
Cc1cccc(Cc2cnc(N3C(=N)SC(C)C3=O)s2)c1 (stereo not drawn) | i | 6* | i | 2 | 0.017* | 0.068* | 0.035 | 0.029* | 0.04* | 0.014*
Cc1ccc(Nc2cc(C)c3ccc(O)cc3n2)cc1C | i | 1.6 | i | 5 | x | x | x | x | x | x
CCOc1ccc(N2C(=O)CC(Sc3nc4ccc(OCC)cc4s3)C2=O)cc1 (stereo not drawn) | i | 0.79 | i | 4 | x | x | x | x | x | x
CCN1CCN(CCCNC(=O)c2ccc3c(c2)NC(=O)c2ccccc2S3)CC1 | i | 0.18 | i | 0 | x | x | x | x | x | x
C=CCNc1nnc(Cc2ccc(F)cc2)c(=O)[nH]1 | i | x | i | x | x | x | x | x | x | x
Cc1ccc(C2N(c3ccccc3)C(=S)N3CCCN23)cc1 (stereo not drawn) | i | x | i | 0 | 0.0083 | 0.0049 | 0.034 | 0.0037 | 0.02 | 0.011
Cc1cccc(N2C(=O)C3C4C=CC(C5CC45)C3C2=O)n1 (stereo not drawn) | i | 0.52 | i | -4 | x | x | x | x | x | x
SMILES | CHT inh | KCC2 mod | CHT allo act | Rad51 HR inh | KCC2 secondary | KCC2 bumet counter | KCC2 sec2 | HEK293 Tl flux | KCC2 retest ouab | HEK counter2
COC(=O)Cn1cnc2scc(-c3ccc(C)cc3)c2c1=O | i | x | i | x | x | x | x | x | x | x
Cc1cc(C)c(NC(=O)Cn2nnc(C(=O)NCc3ccc4c(c3)OCO4)c2N)c(C)c1 | i | x | i | x | x | x | x | x | x | x
Cc1ccc(CCNC(=O)Cn2cccc2)cc1 | i | x | i | 1 | 0.012 | 0.0064 | 0.031 | 0.0078 | 0.023 | 0.01
O=[N+]([O-])c1ccccc1/C=C/C=N/n1c(-c2ccc(Cl)cc2)n[nH]c1=S | i | 3.6* | i | -8 | 0.0075 | 0.0092* | 0.033 | 0.01* | u | 0.012*
COc1cc2c(cc1OC)/C(=C/c1ccc(Br)cc1)C(=O)OC2 | i | 0.17 | i | 16 | x | x | x | x | x | x
Cc1cc(NC(=S)NC(=O)c2ccco2)c2ccccc2n1 | i | 29* | i | 8 | u | 0.084* | 0.066* | 0.056* | 0.071* | 0.058*
O=[N+]([O-])c1cccnc1S(=O)(=O)c1ccccc1 | i | x | i | x | x | x | x | x | x | x
CCOc1ccccc1N1CCN(C2=C(NS(=O)(=O)c3cccs3)C(=O)c3ccccc3C2=O)CC1 | i | 0.82 | i | 9 | x | x | x | x | x | x
O=P(CCN1CCCCC1)(c1ccccc1)c1ccccc1 | i | -17* | i | -1 | 0.0066 | 0.005 | 0.028 | 0.0078 | 0.018 | 0.012
O=C1CNC(=S)N1c1nc2ccccc2s1 | i | 5.3* | i | x | 0.0069 | 0.01* | 0.031 | 0.011* | 0.021 | 0.012*
Cc1ccc(NC(=O)C2CCN(S(=O)(=O)c3ccc4c(c3)NC(=O)CO4)CC2)cc1 | i | x | i | x | x | x | x | x | x | x
COc1cccc(Nc2n[nH]c(=S)s2)c1 | i | -6.8* | i | -3 | 0.0062 | 0.0044 | 0.021* | 0.0068 | 0.011* | 0.0093
C=CCn1c(=N)c(C#N)cc2c(=O)n3ccccc3nc21 | i | -0.46 | i | -2 | x | x | x | x | x | x
CCC1=NN2C(=N)/C(=C\c3cccn3-c3ccc(Cl)cc3)C(=O)N=C2S1 | i | 18* | i | -1 | u | 0.043* | 0.03 | 0.014* | 0.027 | 0.011*
Cc1ccc2[nH]c(=O)c(CN(CCc3ccccc3)Cc3nnnn3CC3CCCO3)cc2c1 (stereo not drawn) | i | -4.3* | i | -1 | u | 0.0053 | u | 0.0072 | 0.017 | 0.011
